Laboratory results as given in paper PMC8148061 (Acta Pharmaceutica Sinica. B, 2020).
Read-outs that look alike come from different tables or passages of the source.

Assays:
[1] = test system: Ba/F3 Bcr-Abl^T315I; experiment: Antiproliferation cell assay; assay type: cell-based; settings: read-out: Cellular inhibition IC50 Ba/F3 Bcr-Abl^T315I
[2] = target: Bcr-Abl^T315I (Homo sapiens, UniProt P00519+P11274, T315I); experiment: Western blot degradation study in Ba/F3 cells expressed Bcr-Abl^T315I; assay type: cell-based; settings: for DR against Ba/F3 Bcr-Abl^T315I (%) 100 nmol/L / DR against Ba/F3 Bcr-Abl^T315I (%) 300 nmol/L: 24 h treatment, Western blot
[3] = test system: Ba/F3 Bcr-Abl^WT; experiment: Antiproliferation cell assay; assay type: cell-based; settings: read-out: Cellular inhibition IC50 Ba/F3 Bcr-Abl^WT
[4] = test system: K562; experiment: Antiproliferation cell assay; assay type: cell-based, human; settings: read-out: Cellular inhibition IC50 K562
In short: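 K562 (ATCC) cells were grown in RPMI-1640 with 10% FBS, penicillin, streptomycin and 2 mmol/L glutamine at 37 °C in humidified CO2. Log-phase cells were seeded at ~3000/well, rested overnight, then exposed to test compound or vehicle for 72 h (10 mmol/L DMSO stocks). CCK-8 was read as OD450−OD650, with viability normalised to no-cell blank and vehicle wells. IC50 came from concentration–response curve fitting, mean ± SD.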

| Molecule | IC50 ([1]; Mus musculus, BaF3, 72 h) [nM] | DR against Ba/F3 Bcr-Abl^T315I (%) 100 nmol/L [2] [%] | DR against Ba/F3 Bcr-Abl^T315I (%) 300 nmol/L [2] [%] | IC50 ([3]; Mus musculus, BaF3, 72 h) [nM] | IC50 ([4]; Homo sapiens, K562, 72 h) [nM] | improvement of DR compared with 7a ([2]; DR at 300 nmol/L) | IC50 ([1]; 72 h, CCK-8, mean ± SD) [nM] | IC50 ([3]; 72 h, CCK-8, mean ± SD) [nM] | IC50 ([4]; 72 h, CCK-8, mean ± SD) [nM] |
| --- | --- | --- | --- | --- | --- | --- | --- | --- | --- |
| Cc1ccc(C(=O)Nc2ccc(CN3CCN(CCOCCC(=O)Nc4cccc5c4C(=O)N(C4CCC(=O)NC4=O)C5=O)CC3)c(C(F)(F)F)c2)cc1C#Cc1cnc2[nH]ncc2c1 (stereo not drawn) [7g, 3-((1H-Pyrazolo[3,4-b]pyridin-5-yl)ethynyl)-N-(4-((4-(2-(3-((2-(2,6-dioxopiperidin-3-yl)-1,3-dioxoisoindolin-4-yl)amino)-3-oxopropoxy)ethyl)piperazin-1-yl)methyl)-3-(trifluoromethyl)phenyl)-4-methylbenzamide] | 67.5 ± 3.2 | −11.43 | 28.39 | 20.7 ± 2.4 | 3.5 ± 0.5 | – | – | – | – |
| Cc1ccc(C(=O)Nc2ccc(CN3CCN(CCC(=O)Nc4cccc5c4C(=O)N(C4CCC(=O)NC4=O)C5=O)CC3)c(C(F)(F)F)c2)cc1C#Cc1cnc2[nH]ncc2c1 (stereo not drawn) [7l, 3-((1H-Pyrazolo[3,4-b]pyridin-5-yl)ethynyl)-N-(4-((4-(3-((2-(2,6-dioxopiperidin-3-yl)-1,3-dioxoisoindolin-4-yl)amino)-3-oxopropyl)piperazin-1-yl)methyl)-3-(trifluoromethyl)phenyl)-4-methylbenzamide] | 65.8 ± 28.8 | −30.35 | 37.19 | 5.4 ± 0.8 | 2.1 ± 0.9 | – | – | – | – |
| Cc1ccc(C(=O)Nc2ccc(CN3CCN(CCOCCOCCNC(=O)[C@H](CC(C)C)NC(=O)[C@@H](O)[C@H](N)Cc4ccccc4)CC3)c(C(F)(F)F)c2)cc1C#Cc1cnc2[nH]ncc2c1 [7e, 3-((1H-Pyrazolo[3,4-b]pyridin-5-yl)ethynyl)-N-(4-((4-((11S,14S,15R)-15-amino-14-hydroxy-11-isobutyl-10,13-dioxo-16-phenyl-3,6-dioxa-9,12-diazahexadecyl)piperazin-1-yl)methyl)-3-(trifluoromethyl)phenyl)-4-methylbenzamide] | 2310 ± 424 | −14.92 | 11.17 | 240 ± 75.4 | 58.6 ± 11.4 | – | – | – | – |
| Cc1ccc(C(=O)Nc2ccc(CN3CCN(CCOCCOCCOCCC(=O)Nc4cccc5c4C(=O)N(C4CCC(=O)NC4=O)C5=O)CC3)c(C(F)(F)F)c2)cc1C#Cc1cnc2[nH]ncc2c1 (stereo not drawn) [compound 7h, 3-((1H-Pyrazolo[3,4-b]pyridin-5-yl)ethynyl)-N-(4-((4-(2-(2-(2-(3-((2-(2,6-dioxopiperidin-3-yl)-1,3-dioxoisoindolin-4-yl)amino)-3-oxopropoxy)ethoxy)ethoxy)ethyl)piperazin-1-yl)methyl)-3-(trifluoromethyl)phenyl)-4-methylbenzamide] | 83.4 ± 31.6 | 16.86 | 78.34 | 10.6 ± 2.6 | 13.7 ± 9.3 | about 2 fold | – | – | – |
| Cc1ccc(C(=O)Nc2ccc(CN3CCN(CCCCC(=O)Nc4cccc5c4C(=O)N(C4CCC(=O)NC4=O)C5=O)CC3)c(C(F)(F)F)c2)cc1C#Cc1cnc2[nH]ncc2c1 (stereo not drawn) [7m, 3-((1H-Pyrazolo[3,4-b]pyridin-5-yl)ethynyl)-N-(4-((4-(5-((2-(2,6-dioxopiperidin-3-yl)-1,3-dioxoisoindolin-4-yl)amino)-5-oxopentyl)piperazin-1-yl)methyl)-3-(trifluoromethyl)phenyl)-4-methylbenzamide] | 25 ± 10.4 | 49.84 | 48.67 | 4.3 ± 0.1 | 3 ± 1.2 | – | – | – | – |
| Cc1ccc(C(=O)Nc2ccc(CN3CCN(CCCCCC(=O)Nc4cccc5c4C(=O)N(C4CCC(=O)NC4=O)C5=O)CC3)c(C(F)(F)F)c2)cc1C#Cc1cnc2[nH]ncc2c1 (stereo not drawn) [7n, 3-((1H-Pyrazolo[3,4-b]pyridin-5-yl)ethynyl)-N-(4-((4-(6-((2-(2,6-dioxopiperidin-3-yl)-1,3-dioxoisoindolin-4-yl)amino)-6-oxohexyl)piperazin-1-yl)methyl)-3-(trifluoromethyl)phenyl)-4-methylbenzamide] | 33.4 ± 1.6 | 21.64 | 30.39 | 4.2 ± 0.3 | 2.1 ± 0.1 | – | – | – | – |
| 3-((1H-Pyrazolo[3,4-b]pyridin-5-yl)ethynyl)-N-(4-((4-(13-((2-(2,6-dioxopiperidin-3-yl)-1,3-dioxoisoindolin-4-yl)amino)-13-oxotridecyl)piperazin-1-yl)methyl)-3-(trifluoromethyl)phenyl)-4-methylbenzamide [7s] | – | −7.20 | 45.61 | – | – | – | 114 ± 29.9 | 61 ± 1.7 | 57.8 ± 19.5 |
| Cc1ccc(C(=O)Nc2ccc(CN3CCN(CCCCCCCCCCCCCCC(=O)Nc4cccc5c4C(=O)N(C4CCC(=O)NC4=O)C5=O)CC3)c(C(F)(F)F)c2)cc1C#Cc1cnc2[nH]ncc2c1 (stereo not drawn) [7t, 3-((1H-Pyrazolo[3,4-b]pyridin-5-yl)ethynyl)-N-(4-((4-(15-((2-(2,6-dioxopiperidin-3-yl)-1,3-dioxoisoindolin-4-yl)amino)-15-oxopentadecyl)piperazin-1-yl)methyl)-3-(trifluoromethyl)phenyl)-4-methylbenzamide] | 399 ± 248 | 13.75 | 28.73 | 363.7 ± 2.4 | 190 ± 26.6 | – | – | – | – |
| Cc1ccc(C(=O)Nc2ccc(CN3CCN(CCCCCCCCC(=O)Nc4cccc5c4C(=O)N(C4CCC(=O)NC4=O)C5=O)CC3)c(C(F)(F)F)c2)cc1C#Cc1cnc2[nH]ncc2c1 (stereo not drawn) [7p, 3-((1H-Pyrazolo[3,4-b]pyridin-5-yl)ethynyl)-N-(4-((4-(9-((2-(2,6-dioxopiperidin-3-yl)-1,3-dioxoisoindolin-4-yl)amino)-9-oxononyl)piperazin-1-yl)methyl)-3-(trifluoromethyl)phenyl)-4-methylbenzamide] | 21.8 ± 8.3 | 3.61 | 63.47 | 4.5 | 14 ± 4.5 | – | – | – | – |
| Cc1ccc(C(=O)Nc2ccc(CN3CCN(CCCCCCCCCCC(=O)Nc4cccc5c4C(=O)N(C4CCC(=O)NC4=O)C5=O)CC3)c(C(F)(F)F)c2)cc1C#Cc1cnc2[nH]ncc2c1 (stereo not drawn) [7q, 3-((1H-Pyrazolo[3,4-b]pyridin-5-yl)ethynyl)-N-(4-((4-(11-((2-(2,6-dioxopiperidin-3-yl)-1,3-dioxoisoindolin-4-yl)amino)-11-oxoundecyl)piperazin-1-yl)methyl)-3-(trifluoromethyl)phenyl)-4-methylbenzamide] | 70.1 ± 34.3 | 5.33 | 14.25 | 36.1 ± 0.9 | 46.4 ± 21.2 | – | – | – | – |
| Cc1ccc(C(=O)Nc2ccc(CN3CCN(C)CC3)c(C(F)(F)F)c2)cc1C#Cc1cnc2[nH]ncc2c1 [GZD824, reference compound] | 31 ± 11.7 | 2.59 | 20.62 | 6.8 ± 5.3 | 1.6 ± 0.7 | – | – | – | – |
| Cc1ccc(C(=O)Nc2ccc(CN3CCN(CCOCCOCCC(=O)NC45CC6CC(CC(C6)C4)C5)CC3)c(C(F)(F)F)c2)cc1C#Cc1cnc2[nH]ncc2c1 [7f, 3-((1H-Pyrazolo[3,4-b]pyridin-5-yl)ethynyl)-N-(4-((4-(2-(2-(3-(adamantan-1-ylamino)-3-oxopropoxy)ethoxy)ethyl)piperazin-1-yl)methyl)-3-(trifluoromethyl)phenyl)-4-methylbenzamide] | > 10000 | −5.26 | 11.72 | > 10000 | > 10000 | – | – | – | – |
| Cc1ccc(C(=O)Nc2ccc(CN3CCN(CCOCCOCCOCCOCCOCCOCCC(=O)Nc4cccc5c4C(=O)N(C4CCC(=O)NC4=O)C5=O)CC3)c(C(F)(F)F)c2)cc1C#Cc1cnc2[nH]ncc2c1 (stereo not drawn) [7k, 1-(4-(4-(3-((1H-Pyrazolo[3,4-b]pyridin-5-yl)ethynyl)-4-methylbenzamido)-2-(trifluoromethyl)benzyl)piperazin-1-yl)-N-(2-(2,6-dioxopiperidin-3-yl)-1,3-dioxoisoindolin-4-yl)-3,6,9,12,15,18-hexaoxahenicosan-21-amide] | 306 ± 69.3 | 19.38 | 25.53 | 107 ± 24.9 | 10.5 ± 0.5 | – | – | – | – |
